In ChEMBL document CHEMBL1671716, “Antimicrobial susceptibility patterns for recent clinical isolates of anaerobic bacteria in South Korea” (2010):
Converted amounts (≈) assume the structure as drawn.

Each molecule was assayed on Bacteroides caccae (assay: Antimicrobial activity against Bacteroides caccae after 48 hrs by agar dilution method).
Format: functional
Method in brief: (§1)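 MICs on clinical anaerobe isolates by the CLSI agar dilution method. Inoculum of 10^5 CFU applied with a Steers replicator. Plates incubated 48 h at 37°C in an anaerobic chamber.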
`CCC[C@@H]1C[C@@H](C(=O)N[C@@H]([C@H]2O[C@H](SC)[C@H](O)[C@@H](O)[C@H]2O)[C@H](C)Cl)N(C)C1` [CLINDAMYCIN] was tested, and the MIC50 was > 128 µg/mL and the MIC90 was > 128 µg/mL.

These molecules were tested on Parabacteroides distasonis (assay: Antimicrobial activity against Bacteroides distasonis after 48 hrs by agar dilution method).
Format: functional
Method in brief: as §1
For `CCC[C@@H]1C[C@@H](C(=O)N[C@@H]([C@H]2O[C@H](SC)[C@H](O)[C@@H](O)[C@H]2O)[C@H](C)Cl)N(C)C1` [CLINDAMYCIN], the MIC50 was > 128 µg/mL and the MIC90 was > 128 µg/mL.

These molecules were tested on Phocaeicola vulgatus (assay: Antimicrobial activity against Bacteroides vulgatus after 48 hrs by agar dilution method).
Format: functional
Method in brief: as §1
For `CCC[C@@H]1C[C@@H](C(=O)N[C@@H]([C@H]2O[C@H](SC)[C@H](O)[C@@H](O)[C@H]2O)[C@H](C)Cl)N(C)C1` [CLINDAMYCIN], the MIC50 was > 128 µg/mL and the MIC90 was > 128 µg/mL.

The molecules below were run on Bacteroides ovatus (assay: Antimicrobial activity against Bacteroides ovatus after 48 hrs by agar dilution method).
Format: functional
Method in brief: as §1
With `CCC[C@@H]1C[C@@H](C(=O)N[C@@H]([C@H]2O[C@H](SC)[C@H](O)[C@@H](O)[C@H]2O)[C@H](C)Cl)N(C)C1` [CLINDAMYCIN] the MIC50 was > 128 µg/mL and the MIC90 was > 128 µg/mL.

The molecules below were run on Bacteroides fragilis (assay: Antimicrobial activity against Bacteroides fragilis assessed as percent resistant isolates after 48 hrs by agar dilution method).
Format: functional
Method in brief: (§2)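 CLSI agar dilution on recent Korean clinical anaerobe isolates. Inoculum 10^5 CFU per spot by replicator. Plates incubated in an anaerobic chamber at 37°C for 48 h. For piperacillin plus tazobactam, tazobactam was held constant at 4 μg/ml. Resistance and susceptibility rates derived from MICs.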
Work on `CCC[C@@H]1C[C@@H](C(=O)N[C@@H]([C@H]2O[C@H](SC)[C@H](O)[C@@H](O)[C@H]2O)[C@H](C)Cl)N(C)C1` [CLINDAMYCIN] yielded an Activity of 33%.

These molecules were tested on Bacteroides thetaiotaomicron (assay: Antimicrobial activity against Bacteroides thetaiotaomicron assessed as percent susceptible isolates after 48 hrs by agar dilution method).
Format: functional
`CCC[C@@H]1C[C@@H](C(=O)N[C@@H]([C@H]2O[C@H](SC)[C@H](O)[C@@H](O)[C@H]2O)[C@H](C)Cl)N(C)C1` [CLINDAMYCIN] showed an Activity of 16%.

The molecules below were run on Bacteroides caccae (assay: Antimicrobial activity against Bacteroides caccae assessed as percent susceptible isolates after 48 hrs by agar dilution method).
Format: functional
With `CCC[C@@H]1C[C@@H](C(=O)N[C@@H]([C@H]2O[C@H](SC)[C@H](O)[C@@H](O)[C@H]2O)[C@H](C)Cl)N(C)C1` [CLINDAMYCIN] the Activity was 16%.

What follows are molecules tested on Phocaeicola vulgatus (assay: Antimicrobial activity against Bacteroides vulgatus assessed as percent susceptible isolates after 48 hrs by agar dilution method).
Format: functional
`CCC[C@@H]1C[C@@H](C(=O)N[C@@H]([C@H]2O[C@H](SC)[C@H](O)[C@@H](O)[C@H]2O)[C@H](C)Cl)N(C)C1` [CLINDAMYCIN] gave an Activity of 16%.

Each molecule was assayed on Prevotella intermedia (assay: Antimicrobial activity against Prevotella intermedia after 48 hrs by agar dilution method).
Format: functional
Method in brief: (§3)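 CLSI agar dilution (M11-A7); inoculum 10^5 CFU applied by replicator; plates incubated anaerobically 48 h at 37°C. For piperacillin-tazobactam, tazobactam held constant at 4 μg/ml.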
For `CCC[C@@H]1C[C@@H](C(=O)N[C@@H]([C@H]2O[C@H](SC)[C@H](O)[C@@H](O)[C@H]2O)[C@H](C)Cl)N(C)C1` [CLINDAMYCIN], the MIC50 was ≤ 0.06 µg/mL and the MIC90 was ≤ 0.06 µg/mL.

These molecules were tested on Prevotella bivia (assay: Antimicrobial activity against Prevotella bivia after 48 hrs by agar dilution method).
Format: functional
Method in brief: as §3
With `CCC[C@@H]1C[C@@H](C(=O)N[C@@H]([C@H]2O[C@H](SC)[C@H](O)[C@@H](O)[C@H]2O)[C@H](C)Cl)N(C)C1` [CLINDAMYCIN] the MIC50 was ≤ 0.06 µg/mL and the MIC90 was 128 µg/mL (≈ 301 µM).

What follows are molecules tested on Prevotella intermedia (assay: Antimicrobial activity against Prevotella intermedia assessed as percent susceptible isolates after 48 hrs by agar dilution method).
Format: functional
Method in brief: as §3
`CCC[C@@H]1C[C@@H](C(=O)N[C@@H]([C@H]2O[C@H](SC)[C@H](O)[C@@H](O)[C@H]2O)[C@H](C)Cl)N(C)C1` [CLINDAMYCIN] gave an Activity of 100%.

These molecules were tested on Prevotella bivia (assay: Antimicrobial activity against Prevotella bivia assessed as percent susceptible isolates after 48 hrs by agar dilution method).
Format: functional
Method in brief: as §3
Molecule `CCC[C@@H]1C[C@@H](C(=O)N[C@@H]([C@H]2O[C@H](SC)[C@H](O)[C@@H](O)[C@H]2O)[C@H](C)Cl)N(C)C1` [CLINDAMYCIN] has an Activity of 50%.

These molecules were tested on Prevotella buccae (assay: Antimicrobial activity against Prevotella buccae assessed as percent susceptible isolates after 48 hrs by agar dilution method).
Format: functional, Segatella buccae
Method in brief: as §3
In the case of `CCC[C@@H]1C[C@@H](C(=O)N[C@@H]([C@H]2O[C@H](SC)[C@H](O)[C@@H](O)[C@H]2O)[C@H](C)Cl)N(C)C1` [CLINDAMYCIN], the Activity is reported as 50%.

What follows are molecules tested on Fusobacterium mortiferum (assay: Antimicrobial activity against Fusobacterium mortiferum after 48 hrs by agar dilution method).
Format: functional
Method in brief: as §3
Work on `CCC[C@@H]1C[C@@H](C(=O)N[C@@H]([C@H]2O[C@H](SC)[C@H](O)[C@@H](O)[C@H]2O)[C@H](C)Cl)N(C)C1` [CLINDAMYCIN] yielded an MIC of 0.06 µg/mL (≈ 0.141 µM).

These molecules were tested on Parvimonas micra (assay: Antimicrobial activity against Peptostreptococcus micros assessed as percent susceptible isolates after 48 hrs by agar dilution method).
Format: functional
Method in brief: as §2
`CCC[C@@H]1C[C@@H](C(=O)N[C@@H]([C@H]2O[C@H](SC)[C@H](O)[C@@H](O)[C@H]2O)[C@H](C)Cl)N(C)C1` [CLINDAMYCIN] was tested, and the Activity was 23%.

The molecules below were run on Peptoniphilus asaccharolyticus (assay: Antimicrobial activity against Peptoniphilus asaccharolyticus after 48 hrs by agar dilution method).
Format: functional
Method in brief: as §3
`CCC[C@@H]1C[C@@H](C(=O)N[C@@H]([C@H]2O[C@H](SC)[C@H](O)[C@@H](O)[C@H]2O)[C@H](C)Cl)N(C)C1` [CLINDAMYCIN] gave an MIC50 of 0.125 µg/mL (≈ 0.294 µM) and an MIC90 of 32 µg/mL (≈ 75.3 µM).

These molecules were tested on Finegoldia magna (assay: Antimicrobial activity against Finegoldia magna after 48 hrs by agar dilution method).
Format: functional
Method in brief: as §3
`CCC[C@@H]1C[C@@H](C(=O)N[C@@H]([C@H]2O[C@H](SC)[C@H](O)[C@@H](O)[C@H]2O)[C@H](C)Cl)N(C)C1` [CLINDAMYCIN] was tested, and the MIC50 was 0.25 µg/mL (≈ 0.588 µM) and the MIC90 was 64 µg/mL (≈ 151 µM).

Each molecule was assayed on Clostridium perfringens (assay: Antimicrobial activity against Clostridium perfringens after 48 hrs by agar dilution method).
Format: functional
Molecule `CCC[C@@H]1C[C@@H](C(=O)N[C@@H]([C@H]2O[C@H](SC)[C@H](O)[C@@H](O)[C@H]2O)[C@H](C)Cl)N(C)C1` [CLINDAMYCIN] has an MIC50 of 2 µg/mL (≈ 4.71 µM) and an MIC90 of 4 µg/mL (≈ 9.41 µM).

These molecules were tested on Clostridium perfringens (assay: Antimicrobial activity against Clostridium perfringens assessed as percent susceptible isolates after 48 hrs by agar dilution method).
Format: functional
Work on `CCC[C@@H]1C[C@@H](C(=O)N[C@@H]([C@H]2O[C@H](SC)[C@H](O)[C@@H](O)[C@H]2O)[C@H](C)Cl)N(C)C1` [CLINDAMYCIN] yielded an Activity of 80%.

The molecules below were run on Clostridioides difficile (assay: Antimicrobial activity against Clostridium difficile after 48 hrs by agar dilution method).
Format: functional
Molecule `CCC[C@@H]1C[C@@H](C(=O)N[C@@H]([C@H]2O[C@H](SC)[C@H](O)[C@@H](O)[C@H]2O)[C@H](C)Cl)N(C)C1` [CLINDAMYCIN] has an MIC50 of 64 µg/mL (≈ 151 µM) and an MIC90 of 128 µg/mL (≈ 301 µM).

What follows are molecules tested on Actinomyces israelii (assay: Antimicrobial activity against Actinomyces israelii after 48 hrs by agar dilution method).
Format: functional
Method in brief: as §1
In the case of `CCC[C@@H]1C[C@@H](C(=O)N[C@@H]([C@H]2O[C@H](SC)[C@H](O)[C@@H](O)[C@H]2O)[C@H](C)Cl)N(C)C1` [CLINDAMYCIN], the MIC is reported as 0.06 µg/mL (≈ 0.141 µM), the MIC50 is reported as 0.06 µg/mL (≈ 0.141 µM) and the MIC90 is reported as > 128 µg/mL.

What follows are molecules tested on Schaalia meyeri (assay: Antimicrobial activity against Actinomyces meyeri after 48 hrs by agar dilution method).
Format: functional
Method in brief: as §1
In the case of `CCC[C@@H]1C[C@@H](C(=O)N[C@@H]([C@H]2O[C@H](SC)[C@H](O)[C@@H](O)[C@H]2O)[C@H](C)Cl)N(C)C1` [CLINDAMYCIN], the MIC is reported as 0.06 µg/mL (≈ 0.141 µM), the MIC50 is reported as 0.06 µg/mL (≈ 0.141 µM) and the MIC90 is reported as > 128 µg/mL.

The molecules below were run on Schaalia meyeri (assay: Antimicrobial activity against Actinomyces meyeri assessed as percent resistant isolates after 48 hrs by agar dilution method).
Format: functional
Method in brief: as §2
`CCC[C@@H]1C[C@@H](C(=O)N[C@@H]([C@H]2O[C@H](SC)[C@H](O)[C@@H](O)[C@H]2O)[C@H](C)Cl)N(C)C1` [CLINDAMYCIN] gave an Activity of 15%.

The molecules below were run on Actinomyces naeslundii (assay: Antimicrobial activity against Actinomyces naeslundii assessed as percent resistant isolates after 48 hrs by agar dilution method).
Format: functional
Method in brief: as §2
`CCC[C@@H]1C[C@@H](C(=O)N[C@@H]([C@H]2O[C@H](SC)[C@H](O)[C@@H](O)[C@H]2O)[C@H](C)Cl)N(C)C1` [CLINDAMYCIN] was tested, and the Activity was 15%.

Each molecule was assayed on Bifidobacterium adolescentis (assay: Antimicrobial activity against Bifidobacterium adolescentis after 48 hrs by agar dilution method).
Format: functional
Method in brief: as §1
In the case of `CCC[C@@H]1C[C@@H](C(=O)N[C@@H]([C@H]2O[C@H](SC)[C@H](O)[C@@H](O)[C@H]2O)[C@H](C)Cl)N(C)C1` [CLINDAMYCIN], the MIC is reported as 0.06 µg/mL (≈ 0.141 µM), the MIC50 is reported as 0.06 µg/mL (≈ 0.141 µM) and the MIC90 is reported as > 128 µg/mL.

These molecules were tested on Eggerthella lenta (assay: Antimicrobial activity against Eubacterium lentum assessed as percent susceptible isolates after 48 hrs by agar dilution method).
Format: functional
Method in brief: as §3
`CCC[C@@H]1C[C@@H](C(=O)N[C@@H]([C@H]2O[C@H](SC)[C@H](O)[C@@H](O)[C@H]2O)[C@H](C)Cl)N(C)C1` [CLINDAMYCIN] gave an Activity of 85%.

What follows are molecules tested on Eggerthella lenta (assay: Antimicrobial activity against Eubacterium lentum assessed as percent resistant isolates after 48 hrs by agar dilution method).
Format: functional
Method in brief: as §2
In the case of `CCC[C@@H]1C[C@@H](C(=O)N[C@@H]([C@H]2O[C@H](SC)[C@H](O)[C@@H](O)[C@H]2O)[C@H](C)Cl)N(C)C1` [CLINDAMYCIN], the Activity is reported as 15%.

These molecules were tested on Eubacterium sp. (assay: Antimicrobial activity against Eubacterium sp. after 48 hrs by agar dilution method).
Format: functional
Method in brief: as §3
`CCC[C@@H]1C[C@@H](C(=O)N[C@@H]([C@H]2O[C@H](SC)[C@H](O)[C@@H](O)[C@H]2O)[C@H](C)Cl)N(C)C1` [CLINDAMYCIN] was tested, and the MIC was 0.06 µg/mL (≈ 0.141 µM), the MIC50 was 0.06 µg/mL (≈ 0.141 µM) and the MIC90 was > 128 µg/mL.
